Experimental data of several laboratories.
Protocols differ between the studies behind these lines.
PADI1: Protein-arginine deiminase type-1 (PADI1, Homo sapiens, UniProt Q9ULC6)
KDR: Vascular endothelial growth factor receptor 2 (KDR, Homo sapiens, UniProt P35968)
CDK16: Cyclin-dependent kinase 16 (CDK16, Homo sapiens, UniProt Q00536)

| SMILES | target | assay | test system | setting | quantity | value |
| --- | --- | --- | --- | --- | --- | --- |
| N=C(CF)NCCC[C@H](NC(=O)c1ccccc1)c1nn[nH]n1 | PADI1 | enzyme activity, inhibitor |  |  | kinact/KI | 5.75 M⁻¹ s⁻¹ |
| Oc1ccc(-c2nc(-c3ccncc3)c(-c3ccc(F)cc3)[nH]2)cc1 | ATPase family AAA domain-containing protein 2, bromodomain (ATAD2, Homo sapiens, UniProt Q6PL18) | thermal stability, DSF |  | 10 µM | ΔTm | 0.05 °C |
| COc1ccc(NC(=O)c2c(Nc3ccccc3)sc(C(=O)NN=Cc3ccc(OC)c(O)c3)c2NC(C)=O)cc1 | KDR | enzyme activity, inhibitor |  | 10 nM | remaining activity | 99% |
| NC(=O)N/N=C/c1ccc([N+](=O)[O-])o1 | Glycogen synthase kinase-3 beta (GSK3B, Homo sapiens, UniProt P49841) | enzyme activity, inhibitor, ADP detection |  | 100 µM | inhibition | 31% |
| Nc1ncnc2occ(-c3ccc(NC(=O)Nc4cc(C(F)(F)F)ccc4F)cc3)c12 | Phosphatidylinositol 5-phosphate 4-kinase type-2 beta (PIP4K2B, Homo sapiens, UniProt P78356) | enzyme activity, inhibitor |  | 20 µM | remaining activity | 100% |
| CC[C@H]1OC(=O)[C@H](C)[C@@H](O[C@H]2C[C@@](C)(OC)[C@@H](O)[C@H](C)O2)[C@H](C)[C@@H](O[C@@H]2O[C@H](C)C[C@H](N(C)C)[C@H]2O)[C@](C)(O)C[C@@H](C)C(=O)[C@H](C)[C@@H](O)[C@]1(C)O | Motilin receptor (MLNR, Homo sapiens, UniProt O43193) | inositol phosphate, agonist, TR-FRET | AD293 |  | Emax | 100% |
| CN(C)C1CCN(CC#Cc2nn(C3CCCC3)c3nc(NCc4ccccc4)ncc23)C1 (centres unmarked) | cGMP-dependent protein kinase 2 (PRKG2, Homo sapiens, UniProt Q13237) | enzyme activity, inhibitor, FRET |  | 0.1 µM | inhibition | 7% |
| N=C(CCl)NCCC[C@H](NC(=O)c1ccccc1)c1nn[nH]n1 | PADI1 | enzyme activity, inhibitor |  |  | kinact/KI | 110 M⁻¹ s⁻¹ |
| CC1(C)NC(=O)c2[nH]c3c(Cl)c(Cl)ccc3c2C1C#N (centres unmarked) | CDK16 | thermal stability, DSF |  | 10 µM | ΔTm | 0.4 °C |
| COc1ccc(C=NNC(=O)c2sc(Nc3ccccc3)c(C(=O)Nc3ccc(OC)cc3)c2NC(C)=O)cc1 | KDR | enzyme activity, inhibitor |  | 1 µM | remaining activity | 65.5% |
| Cc1ccc(C(=O)Nc2ccc(CN3CCN(C)CC3)c(C(F)(F)F)c2)cc1C#Cc1cnc2cccnn12 | Phosphatidylinositol 4,5-bisphosphate 3-kinase catalytic subunit alpha isoform (PIK3CA, Homo sapiens, UniProt P42336, H1047L) | enzyme activity, inhibitor |  | 23.5 nM | remaining activity | 70% |
| N=C(CCl)NCCC[C@H](NC(=O)c1ccc(-c2ccccc2)cc1)c1nn[nH]n1 | PADI1 | enzyme activity, inhibitor |  |  | kinact/KI | 51.7 M⁻¹ s⁻¹ |
| Cn1c2c(Cl)c(Cl)ccc2c2cc[nH]c(=O)c21 | CDK16 | thermal stability, DSF |  | 10 µM | ΔTm | 0 °C |
| O=C(O)c1ccc2c(c1)nc(NCCc1cccc(Cl)c1)c1ncncc12 | Dual specificity tyrosine-phosphorylation-regulated kinase 2 (DYRK2, Homo sapiens, UniProt Q92630) | enzyme activity, inhibitor, radiometric |  | 1 µM | remaining activity | 76% |
| CC(C)(C)n1nnc([C@H](CCCNC(=N)CF)NC(=O)c2ccc(-c3ccccc3)cc2)n1 | PADI1 | enzyme activity, inhibitor |  |  | kinact/KI | 14.4 M⁻¹ s⁻¹ |
| COc1ccc(NC(=O)c2c(Nc3ccccc3)sc(C(=O)NN=Cc3ccc(Cl)cc3)c2NC(C)=O)cc1 | KDR | enzyme activity, inhibitor |  | 0.1 µM | remaining activity | 88.3% |
| CC(C)(C)n1nnc([C@H](CCCNC(=N)CF)NC(=O)c2ccccc2)n1 | PADI1 | enzyme activity, inhibitor |  |  | kinact/KI | 26.6 M⁻¹ s⁻¹ |
| NCCCC[C@H](NC(=O)[C@@H]1CCCN1C(=O)[C@@H]1CSSC[C@H](N)C(=O)N[C@@H](Cc2ccc(O)cc2)C(=O)N[C@@H](Cc2ccccc2)C(=O)N[C@@H](CCC(N)=O)C(=O)N[C@@H](CC(N)=O)C(=O)N1)C(=O)NCC(N)=O | Vasopressin V1a receptor (AVPR1A, Homo sapiens, UniProt P37288) | calcium signal, agonist | CHO-S |  | Emax | ~100% |
| COc1ccc(NC(=O)c2c(Nc3ccccc3)sc(C(=O)NN=Cc3cc(OC)c(OC)c(OC)c3)c2NC(C)=O)cc1 | KDR | enzyme activity, inhibitor |  | 100 µM | remaining activity | 72.2% |
| CC(=O)NCCc1c[nH]c2ccc(O)cc12 | Sulfotransferase 1C4 (SULT1C4, Homo sapiens, UniProt O75897) | enzyme activity, substrate |  | pH 7 | Km | 45.7 µM |
| Cn1c2c(Cl)c(Cl)ccc2c2cc(N)[nH]c(=O)c21 | CDK16 | thermal stability, DSF |  | 10 µM | ΔTm | 0.3 °C |
| CC(C)(C)n1nnc([C@H](CCCNC(=N)CF)NC(=O)c2ccccc2C(=O)O)n1 | PADI1 | enzyme activity, inhibitor |  |  | kinact/KI | 1670 M⁻¹ s⁻¹ |
| COc1ccc(NC(=O)c2c(Nc3ccccc3)sc(C#N)c2NC(=O)CNc2ccc([N+](=O)[O-])cc2)cc1 | KDR | enzyme activity, inhibitor |  | 1 µM | remaining activity | 79.1% |
